A selection: hits, their analogues and other compounds. The true share with any hit is near 1.9%.
TAG inh = triacylglycerol accumulation inhibition; H9c2 cells, Nile Red lipid (TAG) fluorescence; cells loaded with 200 µM oleic acid; inhibition, % at 12.5 µM; 230,000 tested, 0.66% active; AID 651582;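 active means pattern-corrected inhibition of lipid staining of at least 50% with the nuclear-stain viability signal not falling by more than 50%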;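 further: 0% = DMSO wells and 100% = triacsin C control wells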
APJ antagonist = APJ receptor antagonism | P35414 | CHO-K1 APJ beta-arrestin complementation, luminescence | inhibition, % at 20 µM | 330,000 tested, 0.32% active | AID 2521;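 active means inhibition above about 40% at 20 µM, limit read from the data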;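 further: cells challenged with 10 nM apelin-13 agonist together with compound; plate controls were apelin-13 plus DMSO wells for no effect and DMSO wells lacking apelin-13 for full effect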
CCR6 antag = antagonists of human CCR6 receptor; AID 493098; inhibition, % at 20 µM; 340,000 tested, 0.49% active; CHO-K1 CCR6 PathHunter beta-arrestin, luminescence, CCL20-stimulated;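 active means compounds whose inhibition of the agonist-driven luminescence signal at 20 µM reaches about 50%, limit read from the data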;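 further: cells stimulated with CCL20 at 14 nM final; plate controls were DMSO with CCL20 for no effect and DMSO without agonist for full effect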
Target sequence (P51684 whole entry, looked up): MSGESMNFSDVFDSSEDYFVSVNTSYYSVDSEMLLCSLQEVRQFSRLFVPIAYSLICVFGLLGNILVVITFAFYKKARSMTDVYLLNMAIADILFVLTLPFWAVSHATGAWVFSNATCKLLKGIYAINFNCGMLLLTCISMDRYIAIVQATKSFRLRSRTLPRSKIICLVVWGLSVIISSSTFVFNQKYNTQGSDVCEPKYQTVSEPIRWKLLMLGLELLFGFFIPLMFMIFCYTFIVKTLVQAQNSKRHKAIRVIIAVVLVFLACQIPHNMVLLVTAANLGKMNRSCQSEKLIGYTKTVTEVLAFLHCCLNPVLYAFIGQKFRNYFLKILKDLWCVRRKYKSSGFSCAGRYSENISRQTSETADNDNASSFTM
EBI2 antag = antagonists of human EBI2 receptor. 360,000 tested, 0.81% active. EBI2 beta-arrestin recruitment, luminescence, 7a,25-OHC stimulated. inhibition, % at 5 µM; in the data active means inhibition above about 38%;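 further: enzyme fragment complementation signal reports receptor beta-arrestin coupling in cells; 0% = agonist plus DMSO wells and 100% = wells without agonist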
CXCR6 inh = CXCR6 (human) receptor inhibition; 360,000 tested, 0.36% active; CHO-K1 PathHunter CXCR6 beta-arrestin, luminescence; O00574; inhibition, % at 20 µM; in the data active means inhibition above about 34%, passing the limit was not always enough;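 further: antagonist mode with CXCL16 agonist at 10 nM final; 0% = 10 nM CXCL16 with DMSO and 100% = unstimulated wells without agonist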
Target sequence (O00574 whole entry, looked up): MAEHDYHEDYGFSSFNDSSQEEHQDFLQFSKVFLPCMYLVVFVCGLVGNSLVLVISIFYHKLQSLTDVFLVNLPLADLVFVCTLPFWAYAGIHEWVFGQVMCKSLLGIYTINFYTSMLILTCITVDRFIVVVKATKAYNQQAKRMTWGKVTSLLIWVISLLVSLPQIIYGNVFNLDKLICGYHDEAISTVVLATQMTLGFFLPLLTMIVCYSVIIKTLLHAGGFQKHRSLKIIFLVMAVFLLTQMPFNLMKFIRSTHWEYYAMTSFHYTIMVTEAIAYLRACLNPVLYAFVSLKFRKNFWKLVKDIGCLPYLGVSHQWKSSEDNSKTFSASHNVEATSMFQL
APJ ag = activates the human apelin receptor APJ. 330,000 tested, 0.11% active. P35414. activation, % at 20 µM. CHO-K1 APJ PathHunter beta-arrestin, luminescence; 0% DMSO wells, 100% apelin;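 active means activation more than six SD over the plate average, tested at 20 µM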;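 further: 0% = DMSO alone and 100% = apelin-13 at 10 nM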
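Assay system – PathHunter CHO-K1 APJ (AGTRL-1) beta-arrestin reporter cells · Compound – one dose, 20 µM compound, 1% DMSO · Timing – compound 90 min 25 °C, reagent 1 h · Measured by – luminescence from split beta-galactosidase complementation, Galacton Star/Emerald II substrate · Measure – beta-arrestin recruitment to APJ as agonist activity, luminescent signal · Benchmarks – DMSO vs Apelin-13 10 nM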
* = called active by the depositor; x = no result shown.

SMILES	TAG inh	APJ antagonist	CCR6 antag	EBI2 antag	CXCR6 inh	APJ ag
CCOC(=O)C1(CC)Oc2ccccc2C(c2ccc(OC)cc2)=C1C(=O)OC (centres undefined)	-20.4	x	28.1	13.8	48.0*	x
Nn1c(SCC(=O)Nc2cccc(Br)c2)nnc1C1CC1	-16.9	14.7	2.2	9.3	-4.1	-3.2
COc1ccc(/C=N/NC(=O)COc2ccccc2-c2ccccc2)cc1	59.2*	7.6	-2.0	-23.7	-2.7	-2.5
CCOc1ccccc1C(=O)N/N=C/c1cccc2cccnc12	-7.4	-13.4	-13.2	-13.0	-5.4	4.8
CCOc1ccccc1NC(=O)Cn1nnc(C(=O)NCc2ccco2)c1N	66.2*	4.9	15.6	-13.2	2.6	-1.6
C[C@@H]1CCCCO[C@H](CN(C)C(=O)C2CCCCC2)[C@@H](C)CN([C@H](C)CO)C(=O)c2cc(N(C)C)ccc2O1	-19.6	x	x	-4.5	-0.9	x
CCOc1ccc(/C=N/NC(=O)c2ccccc2O)cc1CN1CC2CC(C1)c1cccc(=O)n1C2 (centres undefined)	x	-9.9	-1.9	5.1	4.3	-2.4
O=C(Cn1nnc(-c2ccc(Cl)cc2)n1)NCc1ccco1	x	0.4	1.3	-0.6	6.5	2.0
CCN(CC)c1ccc(/C=C(\C#N)C(N)=S)cc1	-17.9	-33.0	51.7*	15.8	35.0	1.7
C/C(=N\NC(=O)C1CCCN(S(=O)(=O)c2ccccc2)C1)c1ccccn1 (centres undefined)	8.4	34.6	x	2.2	40.5*	-7.2
CCOC(=O)C1(Cc2ccc(Cl)cc2)CCN(C(=O)CCc2cnccn2)CC1	2.4	-25.8	62.0*	-3.6	-4.2	-4.4
CCOC(=O)C1=NNC(C(=O)c2ccc(C)cc2)C1c1ccc(OC)cc1 (centres undefined)	11.0	24.3	23.7	6.3	3.5	-15.5
O=[N+]([O-])c1c(NCCO)cc(N2CCCCCC2)c2nonc12	-8.1	19.9	20.2	-1.0	10.1	-2.8
O=C(O)c1cccc(S(=O)(=O)Nc2ccc(N3CCCCC3)cc2)c1	-13.5	8.8	5.2	-11.2	3.2	2.8
O=[N+]([O-])c1ccc(NNC(=S)Nc2ccc(F)cc2)cc1	x	21.7	68.0*	3.4	25.4	-0.4
Cc1c(N/N=C(\C#N)C(=O)c2ccccc2)c(=O)n(-c2ccccc2)n1C	x	x	63.2*	10.3	35.3	x
CCN1C(=O)/C(=C2/C=Cc3ccccc3N2CC)SC1=S	x	16.0	32.6	4.5	20.6	-5.9
Cc1cc(Br)ccc1SCC(=O)N1CCN(S(=O)(=O)c2ccccc2)CC1	-2.2	-2.6	5.1	82.6*	0.7	-2.2
CCOc1ccc(C(=O)NC(=S)Nc2ccc(N3CCC(C)CC3)cc2)cc1[N+](=O)[O-]	x	x	53.0*	8.3	23.7	x
CC(=NNC(=O)c1ccncc1)c1cccc(Br)c1	1.8	x	1.5	-0.3	-0.1	x
CC1CCCN(C(=O)c2ccc3c(c2NCCO)C(=O)c2ccccc2C3=O)C1 (centres undefined)	89.7*	-9.0	21.2	21.3	5.7	4.3
O=C(CNc1ccc(Cl)cc1)c1ccc(Br)cc1	4.0	82.7*	61.9*	31.7	37.9	-12.5
CCCCC(CC)CN=C(N)NC(N)=NCCCCCCN=C(N)NC(N)=NCC(CC)CCCC (centres undefined)	128.0	23.3	78.6*	-0.5	89.7*	-7.0
CC(Oc1ccccc1)C(=O)N1CCC2(CC1)Oc1ccc(F)cc1C(=O)C21CC(c2cccnc2)=NO1 (centres undefined)	9.1	-9.6	11.0	42.3*	4.3	23.0
Nc1nc(CCl)nc(Nc2ccc3ccccc3c2)n1	78.6*	x	-6.6	41.2	-1.1	x
SMILES	TAG inh	APJ antagonist	CCR6 antag	EBI2 antag	CXCR6 inh	APJ ag
CC(=O)Oc1oc(-c2ccccc2)nc1/C=N/c1ccccn1	x	25.5	51.5*	-12.5	20.6	-3.1
CCN1C(=O)[C@H]2[C@@H](c3ccc(-c4cccc(Cl)c4)c(OC)c3)N[C@@](CC(C)C)(C(=O)OC)[C@H]2C1=O	70.0*	-40.9	3.9	-13.7	5.0	7.3
CC(=O)c1ccc(NC(=O)c2ccc3nc(-c4ccco4)c(-c4ccco4)nc3c2)cc1	5.0	-6.7	32.9	-6.6	46.4*	6.1
NNc1nc(-c2ccccc2)cs1	-2.3	29.7	59.4*	3.1	18.8	-5.0
Cc1nc2ccc(NC(=O)c3cccs3)cc2c(=O)n1Cc1ccc(Cl)cc1	x	-12.9	10.2	16.6	14.2	1.6
O=C(Nc1nc(-c2ccccn2)cs1)c1ccc(Cl)s1	54.1*	18.0	16.2	42.8	16.9	-9.5
O=C(C1CCN(S(=O)(=O)c2ccc(-n3cnnn3)cc2)CC1)N1CCCCC1	x	8.0	2.1	-15.9	-5.3	0.5
CC(NC(=O)c1ccco1)C(=O)OCC(=O)N1CCCCCC1 (centres undefined)	-2.3	5.2	3.9	-4.0	-1.4	-3.1
COc1ccc(NC(=O)Cc2ccc(Cl)c(Cl)c2)cn1	5.4	-0.8	-9.6	3.5	-4.2	-1.5
CNC(=S)N/N=C1\C(=O)c2cccc3cccc1c23	-0.9	38.7	52.0*	17.3	36.8	-5.0
Cc1ccc(S(=O)(=O)N(C)C[C@H]2OCc3cn(nn3)CCCC(=O)N([C@H](C)CO)C[C@@H]2C)cc1	-2.3	x	x	-8.2	1.2	x
COc1cc(NC(=O)c2ccc(OC)c([N+](=O)[O-])c2)ccc1NC(=O)c1ccco1	16.5	-2.8	1.7	8.6	3.2	2.1
CC(=O)[C@]1(O)Cc2c(O)c3c(c(O)c2[C@@H](O[C@H]2C[C@H](N)[C@H](O)[C@H](C)O2)C1)C(=O)c1ccccc1C3=O	x	36.5	81.2*	x	x	-2.6
Cc1ccccc1C(=O)NCC(=O)OCCOc1ccc(C(C)C)c(C)c1	-5.8	4.9	22.7	-0.4	0.5	-2.7
Cc1cc2[nH]c3c(c[n+](C)c4ccccc34)c2cc1C	127.3*	9.9	17.3	-10.0	-1.4	11.1
Cc1[nH]n(C2=NCCS2)c(=O)c1N=Nc1cccc(C(F)(F)F)c1	17.2	38.0	58.1*	15.6	53.2*	-6.5
CC1(C)C(=O)C=CC(=O)C(C)(C)C(=O)C=CC(=O)C(C)(C)C2=CC=C(O2)C(C)(C)C(=O)C=CC1=O	24.1	x	54.6*	-1.7	4.1	x
COc1ccccc1-c1cc(C(F)(F)F)nc(S(=O)(=O)CCCC(=O)NCc2ccc(F)cc2)n1	81.6	8.3	23.5	8.7	40.5*	-0.1
CCn1c(=N)n(CC(=O)c2ccc(Br)s2)c2ccccc21	6.0	15.8	23.2	-4.4	15.4	-4.2
CCN(C(=O)COC(=O)c1ccc2ccccc2n1)c1c(N)n(Cc2ccccc2)c(=O)[nH]c1=O	2.7	3.7	5.4	1.3	-1.2	-4.2
O=C(/C=C/c1cc(Br)ccc1O)c1ccco1	-14.9	17.1	64.5*	2.5	29.7	-2.2
Cc1[nH]n(-c2ccccc2)c(=O)c1C=Nc1cccc2cccnc12	x	94.2*	52.3*	95.7*	53.9*	-13.1
COc1ccccc1-c1cc(C(F)(F)F)nc(S(=O)(=O)CCCC(=O)N2CCCCC2C)n1 (centres undefined)	67.0*	-10.9	12.0	20.1	36.0	5.1

Screening data: PubChem BioAssay, Sanford-Burnham Center for Chemical Genomics
